Here are results for twelve compounds from ChEMBL document CHEMBL1140547, “Potent oxindole based human beta3 adrenergic receptor agonists” (Bioorg Med Chem Lett, 2007).

Data set [1] deals with T1, Beta-3 adrenergic receptor (Homo sapiens, UniProt P13945). Description: Agonist activity at human beta-3 adrenergic receptor expressed in CHO cells assessed as cAMP level. The class given is functional, cell-based. The gist of the method:
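cAMP accumulation measured in CHO cells expressing the human β receptor. Intrinsic activity is the compound's maximal response as a percentage of the maximal isoproterenol response.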
Target sequence in this assay (P13945 whole entry): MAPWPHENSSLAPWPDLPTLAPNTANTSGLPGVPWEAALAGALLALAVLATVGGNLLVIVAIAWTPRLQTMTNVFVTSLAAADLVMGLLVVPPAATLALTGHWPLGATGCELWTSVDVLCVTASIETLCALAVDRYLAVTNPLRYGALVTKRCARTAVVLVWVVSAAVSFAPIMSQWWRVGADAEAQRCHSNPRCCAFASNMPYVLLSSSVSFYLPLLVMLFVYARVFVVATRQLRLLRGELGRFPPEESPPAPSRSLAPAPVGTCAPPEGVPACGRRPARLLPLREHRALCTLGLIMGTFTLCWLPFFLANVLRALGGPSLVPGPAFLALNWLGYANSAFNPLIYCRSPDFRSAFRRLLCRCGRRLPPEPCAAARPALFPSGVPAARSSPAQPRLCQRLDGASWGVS

In data set [2] the target is Beta-1 adrenergic receptor (Homo sapiens, UniProt P08588). Description: Agonist activity at human beta-1 adrenergic receptor expressed in CHO cells assessed as cAMP level. Type of data set: functional, cell-based.
Data set [3] concerns the target Beta-2 adrenergic receptor (Homo sapiens, UniProt P07550). Briefly: Agonist activity at human beta-2 adrenergic receptor expressed in CHO cells assessed as cAMP level. The class given is functional, cell-based.
Data set [4] deals with T1, Beta-3 adrenergic receptor. Description: Agonist activity at human beta-3 adrenergic receptor expressed in CHO cells assessed as cAMP level relative to isoproterenol. The class given is functional, cell-based. The gist of the method:
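CHO cells expressing human β3 adrenergic receptor; agonism read out as cAMP level. Intrinsic activity taken as the compound's maximal response expressed as percentage of the maximal response to isoproterenol at […]; n = 3.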
Target sequence in this assay (P13945 whole entry, looked up): as the sequence (P13945 whole entry) above

In a further data set the test system is Cardiac atrium. Description: Effect on rat atrial tachycardia assessed as increase in heart rate. Type of data set: functional. The gist of the method:
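Isolated rat atria were used to score tachycardia. The value is the maximal response, or the response at a single fixed high agonist level when no maximum was reached.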

In data set [5] the test system is Rattus norvegicus. Description: Effect on food consumption in diet induced obese Long Evans rat at 10 mg/kg, po. Type of data set: functional. The gist of the method:
(§1)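 Diet-induced obese Long Evans rats received one oral dose (1 or 10 mg/kg) or vehicle. Indirect calorimetry tracked respiratory quotient over 24 h. RQ reduction and energy expenditure increase were expressed as % versus vehicle over 20 h. Food consumption was recorded in g. Statistical significance was assessed against vehicle.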

The test system of data set [6] is Rattus norvegicus. Description: Increase in energy expenditure in diet induced obese Long Evans rat at 1 mg/kg, po after 20 hrs relative to control. The class given is functional. The gist of the method:
as §1

For data set [7], the system named is Rattus norvegicus. Description: Effect on food consumption in diet induced obese Long Evans rat at 1 mg/kg, po. Type of data set: functional. The gist of the method:
as §1

A short description of data set [8]: Oral bioavailability in rat […]. Type of data set: ADME, organism-based. Conditions: in vivo.
Data set [9] in a line: Oral bioavailability in F344 rat. Conditions: in vivo.
The test system of data set [10] is Rattus norvegicus. Briefly: Increase in energy expenditure in diet induced obese Long Evans rat at 10 mg/kg, po after 20 hrs relative to control. Type of data set: functional. The gist of the method: as §1
Data set [11] has as its target Beta-3 adrenergic receptor (Rattus norvegicus, UniProt P26255). Briefly: Agonist activity at rat beta-3 adrenergic receptor. The class given is functional.
Data set [12] relates to Rattus norvegicus. Briefly: Reduction in respiratory quotient in diet induced obese Long Evans rat at 1 mg/kg, po after 20 hrs relative to control. Set-up: scale not given: the % may be the effect or the level left. Type of data set: functional. The gist of the method:
as §1

Data set [13] relates to Rattus norvegicus. Description: Reduction in respiratory quotient in diet induced obese Long Evans rat at 10 mg/kg, po after 20 hrs relative to control. Set-up: scale not given: the % may be the effect or the level left. The class given is functional. The gist of the method:
as §1

Chain of Beta-2 adrenergic receptor (P07550 whole entry): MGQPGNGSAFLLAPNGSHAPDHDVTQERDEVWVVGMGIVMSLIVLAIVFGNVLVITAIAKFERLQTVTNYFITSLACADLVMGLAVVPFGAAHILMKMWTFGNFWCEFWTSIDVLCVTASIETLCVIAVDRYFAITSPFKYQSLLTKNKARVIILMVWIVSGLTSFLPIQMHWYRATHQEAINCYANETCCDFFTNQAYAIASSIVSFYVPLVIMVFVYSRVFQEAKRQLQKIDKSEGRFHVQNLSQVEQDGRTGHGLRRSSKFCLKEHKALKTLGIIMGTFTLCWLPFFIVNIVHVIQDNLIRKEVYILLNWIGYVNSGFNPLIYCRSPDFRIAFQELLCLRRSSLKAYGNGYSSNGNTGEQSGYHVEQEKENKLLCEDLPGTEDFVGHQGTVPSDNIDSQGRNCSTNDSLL
Chain of Beta-1 adrenergic receptor (P08588 whole entry): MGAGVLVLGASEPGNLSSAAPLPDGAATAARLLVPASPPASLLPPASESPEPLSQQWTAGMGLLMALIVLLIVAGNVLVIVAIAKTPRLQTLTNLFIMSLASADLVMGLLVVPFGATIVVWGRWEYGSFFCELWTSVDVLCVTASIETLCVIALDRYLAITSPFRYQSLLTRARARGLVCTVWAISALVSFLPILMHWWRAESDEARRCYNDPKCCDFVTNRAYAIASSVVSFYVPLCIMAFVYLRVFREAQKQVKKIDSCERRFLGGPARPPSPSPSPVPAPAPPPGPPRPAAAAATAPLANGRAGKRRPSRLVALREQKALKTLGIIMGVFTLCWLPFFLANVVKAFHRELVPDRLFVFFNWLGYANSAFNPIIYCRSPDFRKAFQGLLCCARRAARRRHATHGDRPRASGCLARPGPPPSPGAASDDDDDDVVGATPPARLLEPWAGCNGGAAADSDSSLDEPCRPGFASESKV
Chain of Beta-3 adrenergic receptor (Rattus norvegicus, UniProt P26255) (P26255 whole entry): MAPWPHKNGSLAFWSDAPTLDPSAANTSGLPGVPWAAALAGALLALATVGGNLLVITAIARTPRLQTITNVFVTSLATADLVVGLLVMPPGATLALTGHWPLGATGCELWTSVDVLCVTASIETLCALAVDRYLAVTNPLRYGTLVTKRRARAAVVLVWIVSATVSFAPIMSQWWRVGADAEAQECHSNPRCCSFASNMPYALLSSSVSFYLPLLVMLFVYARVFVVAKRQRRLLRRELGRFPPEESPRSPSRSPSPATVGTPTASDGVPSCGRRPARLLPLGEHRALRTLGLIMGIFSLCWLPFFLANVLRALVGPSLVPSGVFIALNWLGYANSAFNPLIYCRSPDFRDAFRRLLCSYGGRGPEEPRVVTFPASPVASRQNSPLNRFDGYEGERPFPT

Turning to `CC(C)(Cc1ccc(Oc2ccc(C(N)=O)cn2)cc1)NC[C@H](O)COc1cccc2c1C(Cc1ccccc1)C(=O)N2` (stereo not given in full), the half-maximal effective concentration (EC50) in data set [1] was 12.3 nM; in data set [2] it was above 10000 nM; in data set [3], above 10000 nM. Further, in data set [4], the maximal effect (Emax) turned out to be 15.6%.
For the compound `CC(C)CC1C(=O)Nc2cccc(OC[C@@H](O)CNC(C)(C)Cc3ccc(Oc4ccc(C(N)=O)cn4)cc3)c21` (stereo not given in full), the EC50 in data set [1] is 14 nM; in data set [2], above 10000 nM; in data set [3], above 10000 nM. Further, the Emax in data set [4] was 49.4%.
`CC(C)(Cc1ccc(Oc2ccc(C(N)=O)cn2)cc1)NC[C@H](O)COc1cccc2c1C1(CCCCC1)C(=O)N2`: the EC50 in [1] is 8.3 nM; in data set [2], above 10000 nM; in data set [3], above 10000 nM. For the same compound, in the data set on Cardiac atrium, the Activity stood at 16%. In data set [4], the Emax came out at 41%.
As to `CC(C)(Cc1ccc(Oc2ccc(C(N)=O)cn2)cc1)NC[C@H](O)COc1cccc2c1C1(CC1)C(=O)N2`, the EC50 came to 6.6 nM in data set [1], 58.3 nM in data set [2] and 35.2 nM in data set [3]. The Activity with Cardiac atrium is on record as 13.2%. The Emax in [4] was found to be 76.8%.
Consider `CC(C)(Cc1ccc(Oc2ccc(C(N)=O)cn2)cc1)NC[C@H](O)COc1cccc2c1C(Cc1ccccc1)(Cc1ccccc1)C(=O)N2`, for which the EC50 was 268 nM in data set [1], above 10000 nM in data set [2] and above 10000 nM in data set [3]. Moreover, the Emax in data set [4] worked out at 48.5%.
With `CC(C)(Cc1ccc(Oc2ccc(C(N)=O)cn2)cc1)NC[C@H](O)COc1cccc2c1C(C)(C)C(=O)N2`, the Activity in the data set on Rattus norvegicus [5] was determined as 11.8 g; in the data set on Rattus norvegicus [6], 8%; in the data set with Rattus norvegicus [7] it was 13.7 g; in the data set on Cardiac atrium, 9.7%; in the data set with Rattus norvegicus [10], 14%; in the data set with Rattus norvegicus [12] it was 31%. For the same compound, the Activity in the data set with Rattus norvegicus [13] was 45%. Also, the EC50 was 5.2 nM in [1], above 10000 nM in data set [2], 6.5 nM in data set [11] and above 10000 nM in [3]. The bioavailability in data set [8] and in data set [9] was 10% throughout. Further, the Emax in data set [4] was found to be 67.9%.
For the compound `CCC1(CC)C(=O)Nc2cccc(OC[C@@H](O)CNC(C)(C)Cc3ccc(Oc4ccc(C(N)=O)cn4)cc3)c21`, the values for the EC50 in [1], in data set [2] and in data set [3] were 2.7 nM, above 10000 nM and above 10000 nM, respectively. The Activity in the data set with Cardiac atrium was determined as 2%. Also, in data set [4], the Emax was 14.2%.
In the case of `CC(C)(Cc1ccc(Oc2ccc(C(N)=O)cn2)cc1)NC[C@H](O)COc1cccc2c1C1(CCC1)C(=O)N2`, the EC50 in [1] is 17.6 nM; in [2] it was above 10000 nM; in data set [3] it was above 10000 nM. Also, in the data set with Cardiac atrium, the Activity is on record as 14.8%. For the same compound, in data set [4], the Emax is 71.2%.
As to `CC(C)C1C(=O)Nc2cccc(OC[C@@H](O)CNC(C)(C)Cc3ccc(Oc4ccc(C(N)=O)cn4)cc3)c21` (stereo not given in full), the concentration for a half-maximal effect (EC50) in data set [1] is 13.9 nM; in data set [2] it was above 10000 nM; in data set [3], above 10000 nM. For the same compound, in [4], the Emax stood at 41.7%.
Consider `CC(C)(Cc1ccc(Oc2ccc(C(N)=O)cn2)cc1)NC[C@H](O)COc1cccc2c1CC(=O)N2`, for which the half-maximal effective concentration (EC50) is 24.4 nM in data set [1], above 10000 nM in data set [2] and above 10000 nM in data set [3]. The Activity in the data set on Cardiac atrium is 19.5%. In addition, the Emax in data set [4] is 50.5%.
As to `CC1C(=O)Nc2cccc(OC[C@@H](O)CNC(C)(C)Cc3ccc(Oc4ccc(C(N)=O)cn4)cc3)c21` (stereo not given in full), the EC50 in data set [1] is 12 nM; in [2], above 10000 nM; in data set [3], above 10000 nM. For the same compound, the Activity in the data set with Cardiac atrium is given as 10.4%. Also, in [4], the Emax is 72.6%.
In the case of `CC(C)(Cc1ccc(Oc2ccc(C(N)=O)cn2)cc1)NC[C@H](O)COc1cccc2c1C1(CCCC1)C(=O)N2`, the values for the half-maximal effective concentration (EC50) in data set [1], in data set [2] and in [3] were 10.6 nM, above 10000 nM and above 10000 nM, respectively. The Activity in the data set with Cardiac atrium turned out to be 8.6%. Also, the Emax in data set [4] amounted to 66.3%.
